Results of several laboratories.
Protocols differ between the studies behind these lines.
PPO3: PPO3 (Agaricus bisporus, UniProt C7FF04)
HTR2A: 5-hydroxytryptamine receptor 2A (HTR2A, Homo sapiens, UniProt P28223)

`COc1cc(/C=C/C(=O)O)ccc1OCc1cn(CC(=O)Nc2ccccc2Cl)nn1` gave an inhibition of 16.2% (PPO3; enzyme activity; inhibitor; 40 µM).
With `CC(C)CC(=O)OC[C@H]1O[C@@](C#N)(c2ccc3c(N)ncnn23)[C@H](O)[C@@H]1O` the inhibition was 5% (HTR2A; cell-free assay; 20 µM).
`c1cncc([C@@H]2CCCN2)c1` gave an inhibition of -6.74% (Kappa-type opioid receptor (OPRK1, Homo sapiens, UniProt P41145); ligand displacement; 50 µM).
For `COc1cc2c3c(c1OC)-c1c(OC)ccc(Br)c1CC3N(C)CC2` (stereo not drawn), the inhibition was 80% (HTR2A; ligand displacement; radioligand; 10 µM).
`CN1CCC[C@H]1c1cccnc1` gave an inhibition of 97.6% (Neuronal acetylcholine receptor; alpha4/beta2 (Rattus norvegicus, UniProt P09483+P12390); ligand displacement; radioligand; 50 µM).
`COc1cc2c3c(c1OC)-c1c(OC)ccc(O)c1CC3N(C)CC2` (stereo not drawn) gave an inhibition of 36% (HTR2A; ligand displacement; radioligand; 10 µM).
With `COc1cc(/C=C/C(=O)O)ccc1OCc1cn(CC(=O)Nc2ccccc2)nn1` the inhibition was 10.4% (PPO3; enzyme activity; inhibitor; 40 µM).
`COc1cc2c(cc1OC)-c1c(OC)c(OC)cc3c1[C@H](C2)N(C)CC3` (racemic) gave an inhibition of 34% (HTR2A; ligand displacement; radioligand; 10 µM).
The inhibition of `COc1cc(/C=C/C(=O)O)ccc1OCc1cn(CC(=O)Nc2ccc([N+](=O)[O-])cc2C)nn1` is reported as 44.9% (PPO3; enzyme activity; inhibitor; 40 µM).
